Measurements taken from ChEMBL document CHEMBL1275292, “Design and synthesis of bioactive adamantanaminoalcohols and adamantanamines” (Eur J Med Chem, 2010).
Activity calls are given as the source filed them. The rule behind the calls is not given here.

Legend:
H3N2 subtype [1] = assay: Antiviral activity against Influenza A virus (A/Hong Kong/7/1987(H3N2)) infected in MDCK cells assessed as inhibition of virus-induced cytopathogenicity at 500 uM by MTS assay; assay type: functional, organism-based
Trypanosoma brucei [2] = assay: Antiparasitic activity against Trypanosoma brucei 427 bloodstream forms assessed as inhibition of parasite growth after 48 hrs; assay type: functional, organism-based
In short: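 Bloodstream-form T. brucei strain 427 were grown at 37 °C and pH 7.4 in modified Iscove's medium, in 4 ml cultures for 48 h across a drug range of 0.1 to 25. Cell densities were counted by hemocytometer and growth was expressed as % of untreated controls. IC50 and IC90 were derived from these counts, as mean ± SD of three experiments.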

[3] = Cytotoxicity against MDCK cells by MTS assay; assay type: cell-based, Canis lupus familiaris; settings: dog
Trypanosoma brucei [4] = assay: Antiparasitic activity against Trypanosoma brucei 427 bloodstream forms assessed as inhibition of parasite growth at 5 ug/mL after 48 hrs; assay type: functional; settings: Trypanosoma brucei, 427, 48 h; read-out: GI
H3N2 subtype [5] = assay: Antiviral activity against Influenza A virus (A/Hong Kong/7/1987(H3N2)) infected in MDCK cells assessed as inhibition of virus-induced cytopathogenicity by MTS assay; assay type: functional, organism-based
In short: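 MDCK cells infected with influenza A/HK/7/87 (H3N2), whose M2 carries serine at position 31. Virus-induced cytopathic effect was read after multiple replication cycles at 72 h post infection by microscopic scoring and by a colorimetric formazan MTS cell-viability assay. EC50 is the concentration giving 50% inhibition of CPE by MTS. Compounds were tested as hydrochlorides, aminoalcohols as free bases. Values are mean ± SD with the number of independent determinations.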

[6] = Selectivity index, ratio of MCC for MDCK cells to EC50 for Influenza A virus (A/Hong Kong/7/1987(H3N2)); assay type: toxicity, cell-based; settings: dog, read-out: Selectivity Index
[7] = Trypanosoma brucei, 427, 48 h, read-out: IC50

Row | SMILES | inhibition (H3N2 subtype [1]) | IC50 (Trypanosoma brucei [2]) | MCC [3] | inhibition of growth at 5 µg/mL (Trypanosoma brucei [4]) | EC50 (H3N2 subtype [5]) | IC90 (Trypanosoma brucei [2]; Trypanosoma brucei, 427, 48 h) | IC50 (Trypanosoma brucei [2]; [7]) | selectivity ratio [6]
1 | CN(C)CCCC12CC3CC(CC(C3)C1N)C2 (centres undefined) | inactive | Not Active | > 200 µM | 30% | – | – | – | –
2 | NC1(CO)C2CC3CC(C2)CC1C3 (centres undefined) | – | – | > 459 µM | – | 1.46 µM | 18.2 µM | 9.4 µM | > 314
3 | NCCC12CC3CC(CC(C3)C1O)C2 (centres undefined) | – | Not Active | 512 µM | 30% | 8.6 µM | – | – | 60
4 | CNC1(c2ccccn2)C2CC3CC(C2)CC1C3 (centres undefined) | inactive | – | 264 µM | – | – | > 25 µM | 24.6 µM | –
5 | NC1CC2CC3CC(C2)C1C3 (centres undefined) | – | Not Active | 107 µM | 30% | 1.5 µM | – | – | 69
6 | NCCC1(O)C2CC3CC(C2)CC1C3 (centres undefined) | – | Not Active | 17 µM | 30% | 6.24 µM | – | – | 3
7 | OC1(C2CCCCN2)C2CC3CC(C2)CC1C3 (centres undefined) | inactive | Not Active | 208 µM | 30% | – | – | – | –
8 | NCC1(CO)C2CC3CC(C2)CC1C3 (centres undefined) | – | Not Active | 87 µM | 30% | 0.34 µM | – | – | 256
9 | NCCC1(O)CC2CC3CC(C2)C1C3 (centres undefined) | – | Not Active | 512 µM | 30% | 7.68 µM | – | – | 67
10 | NCC1(O)C2CC3CC(C2)CC1C3 (centres undefined) | inactive | Not Active | – | 30% | – | – | – | –
11 | CC(N)C12CC3CC(CC(C3)C1)C2 (centres undefined) [RIMANTADINE] | – | – | > 100 µM | – | ≤ 0.362 µM | 14 µM | – | > 276
12 | CNC(CN)C12CC3CC(CC(C3)C1)C2 (centres undefined) | inactive | – | 404 µM | – | – | 7.8 µM | 5.2 µM | –
13 | NC(=O)c1ncn([C@@H]2O[C@H](CO)[C@@H](O)[C@H]2O)n1 [RIBAVIRIN] | – | – | – | – | 8.7 µM | – | – | –
14 | CN(C)CCCC12CC3CC(CC(C3)C1O)C2 (centres undefined) | inactive | – | > 250 µM | – | – | 1.8 µM | 0.84 µM | –
15 | NC1C2CC3CC(C2)CC1(c1ccccc1)C3 (centres undefined) | inactive | – | 218 µM | – | – | > 20 µM | 11.1 µM | –
16 | NC12CC3CC(CC(C3)C1)C2 [AMANTADINE] | – | – | > 100 µM | – | 2 µM | – | – | > 51
17 | CN(C)CCC[C@]1(O)CC2CC3CC(C2)C1C3 (some centres undefined) | inactive | – | > 250 µM | – | – | 1.7 µM | 0.84 µM | –
